Series [1] addresses DNA topoisomerase 2-alpha (Homo sapiens, UniProt P11388). Nature of the series: Inhibition of human topoisomerase 2alpha.
Series [2] is described as follows: Cmax in Wistar Hannover rat at 500 mg/kg, po dosed once daily for 14 days measured on day 14. The arrangement: dose 500 mg/kg, route oral. In kind it is ADME, organism-based. The following applies: in vivo. In short, it runs like this:
(§1)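 Wistar Hannover rats, 2 males and 2 females per dose, dosed orally once daily for 14 days at 250, 500 or 750 mg/kg/day. Vehicle was 0.2 M meglumine/20% hydroxypropyl-β-cyclodextrin. Blood was sampled on day 14 and exposure measured in blood. Animals were killed after sampling without necropsy.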

Series [3] has as its system Staphylococcus aureus. The series is described as follows: Antimicrobial activity against wild-type Staphylococcus aureus 516 by broth microdilution method. It is filed as functional. The method in brief:
(§2)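 Broth microdilution following CLSI guidelines. Values under 12.5 μM are averages of three or more replicates.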
In general terms: Broth dilution looks for growth in wells or tubes with falling amounts of substance.

In series [4] the test system is Streptococcus pyogenes. Nature of the series: Antimicrobial activity against Streptococcus pyogenes by broth microdilution method. In kind it is functional. The method in brief: as §2
The nature of series [5]: Bioavailability in mouse at 3 mg/kg, iv or at 10 mg/kg, po by LC-MS/MS method. It is filed as ADME, organism-based. The following applies: in vivo. The method in brief: (§3)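 Male mice (CD-1) or male Wistar Hannover rats, three per experiment, given a 15 min iv infusion at 3 mg/kg or oral dosing at 10 mg/kg. Vehicle was DMA:TEG:saline 40/40/20 for mice and meglumine/cyclodextrin for rats. Serial jugular blood was taken over 0–24 h, plasma analysed by LC-MS/MS, and a noncompartmental analysis used. Mean values are given.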

In series [6] the test system is Streptococcus pneumoniae. Nature of the series: Antimicrobial activity against Streptococcus pneumoniae 2800 harboring GyrB K143I/T172A mutant by broth microdilution method. In kind it is functional.
In series [7] the test system is Staphylococcus aureus. Nature of the series: Inhibition of cell wall biosynthesis in methicillin-sensitive Staphylococcus aureus by [14C]-N-acetylglucosamine incorporation assay. In kind it is functional, organism-based.
For series [8], the system named is Staphylococcus aureus. Nature of the series: Inhibition of RNA synthesis in methicillin-sensitive Staphylococcus aureus by [3H]-uridine incorporation assay. It is filed as functional, organism-based.
For series [9], the system named is Staphylococcus aureus. The series is described as follows: Antimicrobial activity against methicillin-sensitive Staphylococcus aureus ARC516 infected in immunocompetant mouse assessed as reduction in CFU at AUC of 70 ug.hr/mL compound administered as single ip dose starting 2 hrs after infection relative to untreated control. In kind it is functional. The method in brief: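 CD-1 mouse thighs were infected with mid-log S. aureus ARC516 at a target inoculum of 5 × 10⁵ CFU. Groups of five received IP compound in DMA:TEG:saline 40/40/20%, starting 2 h post-infection; a vehicle group served as control. Mice were killed 24 h after treatment start, and thigh homogenates were plated on tryptic soy agar (37 °C, overnight) for CFU/g. Free exposure was corrected for mouse plasma protein binding.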

Series [10] in a line: AUC in Wistar Hannover rat at 250 mg/kg, po dosed once daily for 14 days measured on day 14. In kind it is ADME, organism-based. The arrangement: dose 250 mg/kg, route oral. The following applies: plasma. The method in brief: as §1
The subject of series [11] is Staphylococcus aureus. Nature of the series: Inhibition of DNA synthesis in methicillin-sensitive Staphylococcus aureus by [3H]-thymidine incorporation assay. It is filed as functional, organism-based.
For series [12], the system named is Staphylococcus aureus. The series is described as follows: Antimicrobial activity against methicillin-sensitive Staphylococcus aureus ARC516 infected in immunocompetant mouse administered as single ip dose starting 2 hrs after infection. It is filed as functional, organism-based.
Series [13] is described as follows: Bioavailability in rat at 3 mg/kg, iv or at 10 mg/kg, po by LC-MS/MS method. In kind it is ADME, organism-based. The conditions noted are these: in vivo. The method in brief: as §3
Series [14] is described as follows: Toxicity in po dosed Wistar Hannover rat administered as single dose. It is filed as organism-based. The conditions noted are these: in vivo. The method in brief:
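Single-dose oral phase in groups of three male Wistar Hannover rats, at doses up to 1000 mg/kg. Vehicle was 0.2 M meglumine/20% hydroxypropyl-β-cyclodextrin.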

Series [15] deals with Staphylococcus aureus. The series is described as follows: Antimicrobial activity against methicillin-sensitive Staphylococcus aureus by broth microdilution method in presence of 50% human serum. It is filed as functional. The method in brief: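 CLSI broth microdilution against methicillin-sensitive S. aureus, run with 50% human serum added to the medium to reflect plasma protein binding. Values under 12.5 μM are averages of three or more replicates.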

Molecules are shown by their SMILES. Converted amounts (≈) assume the structure as drawn.

As usually defined, the IC50 is the concentration that inhibits the measured activity by half. Usually Cmax stands for the maximum level reached in the sampled fluid or tissue. The MIC is the smallest concentration in the dilution series that meets the test's criterion for growth inhibition. What is called bioavailability is dose-corrected exposure relative to a reference, in per cent. A higher bioavailability goes with good availability. By AUC is commonly meant concentration integrated over time. Low readings indicate low exposure, high ones high exposure.

Chain of DNA topoisomerase 2-alpha (P11388 whole entry): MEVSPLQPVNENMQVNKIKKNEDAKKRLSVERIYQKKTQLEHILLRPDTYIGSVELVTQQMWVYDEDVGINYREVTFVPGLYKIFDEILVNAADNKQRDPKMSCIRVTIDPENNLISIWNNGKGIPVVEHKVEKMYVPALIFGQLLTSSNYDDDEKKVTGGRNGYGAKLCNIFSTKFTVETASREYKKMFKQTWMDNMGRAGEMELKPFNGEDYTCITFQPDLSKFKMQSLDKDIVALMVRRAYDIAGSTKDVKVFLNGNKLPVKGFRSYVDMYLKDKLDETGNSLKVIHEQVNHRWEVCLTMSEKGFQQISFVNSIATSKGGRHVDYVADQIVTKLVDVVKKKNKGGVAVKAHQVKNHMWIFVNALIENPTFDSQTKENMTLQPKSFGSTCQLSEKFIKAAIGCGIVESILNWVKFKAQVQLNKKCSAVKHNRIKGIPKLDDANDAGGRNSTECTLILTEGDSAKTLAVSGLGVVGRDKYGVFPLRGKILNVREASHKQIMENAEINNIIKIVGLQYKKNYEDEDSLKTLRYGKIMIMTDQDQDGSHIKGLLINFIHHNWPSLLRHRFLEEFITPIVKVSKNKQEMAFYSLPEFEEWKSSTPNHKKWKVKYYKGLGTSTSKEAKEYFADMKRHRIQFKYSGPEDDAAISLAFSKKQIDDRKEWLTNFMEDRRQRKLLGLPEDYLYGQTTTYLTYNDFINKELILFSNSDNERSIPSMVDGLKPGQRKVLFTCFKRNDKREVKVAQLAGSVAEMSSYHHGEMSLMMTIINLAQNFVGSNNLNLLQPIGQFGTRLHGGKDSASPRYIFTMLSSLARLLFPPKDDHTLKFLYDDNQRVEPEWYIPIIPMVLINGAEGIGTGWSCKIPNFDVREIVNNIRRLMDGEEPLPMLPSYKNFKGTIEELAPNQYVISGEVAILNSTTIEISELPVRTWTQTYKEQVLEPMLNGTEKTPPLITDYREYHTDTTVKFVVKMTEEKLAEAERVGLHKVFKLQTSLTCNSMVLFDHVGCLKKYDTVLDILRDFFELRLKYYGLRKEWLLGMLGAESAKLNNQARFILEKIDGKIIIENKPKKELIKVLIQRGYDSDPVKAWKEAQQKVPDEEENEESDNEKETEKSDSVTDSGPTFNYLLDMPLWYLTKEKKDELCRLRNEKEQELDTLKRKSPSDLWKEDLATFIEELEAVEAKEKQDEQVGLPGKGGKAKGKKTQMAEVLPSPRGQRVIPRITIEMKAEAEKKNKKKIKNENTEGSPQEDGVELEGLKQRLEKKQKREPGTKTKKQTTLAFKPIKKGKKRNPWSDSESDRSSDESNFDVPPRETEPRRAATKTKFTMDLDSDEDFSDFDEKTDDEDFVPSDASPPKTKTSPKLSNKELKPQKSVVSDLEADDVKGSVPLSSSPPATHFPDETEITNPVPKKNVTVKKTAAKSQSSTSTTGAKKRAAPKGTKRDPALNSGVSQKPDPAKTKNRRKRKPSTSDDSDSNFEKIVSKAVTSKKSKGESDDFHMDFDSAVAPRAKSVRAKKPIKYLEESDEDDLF

With `Cc1noc2c(F)c3c(cc12)CC1(C(=O)NC(=O)NC1=O)[C@H]1[C@H](C)O[C@H](C)CN31`, the IC50 in series [1] was 50 µM; in series [7], 8 µg/mL (≈ 19.9 µM); in series [8], 5 µg/mL (≈ 12.4 µM); in [11], 0.06 µg/mL (≈ 0.149 µM). In addition, in series [2], the Cmax came out at 440 µM. Moreover, the MIC was 0.5 µg/mL (≈ 1.24 µM) in [3], 6.2 µM (≈ 2.49 µg/mL) in series [4], 4 µg/mL (≈ 9.94 µM) in series [6] and 3.1 µM in [15]. The results for the bioavailability in series [5] and in series [13] were 58% and 71%, respectively. The “fold change (FC)” value in series [9] was 3. For the same compound, in series [10], the AUC at 336 h was 2300 µM·h. Besides, the Activity result in series [12] was “Dose-dependent effect”. The same compound displayed an MTD in [14] of at most 750 mg/kg.

For the origin of these results see ChEMBL document CHEMBL3352584, “Novel DNA gyrase inhibiting spiropyrimidinetriones with a benzisoxazole scaffold: SAR and in vivo characterization” (J Med Chem, 2014).
